{
  "source": "ChEMBL document CHEMBL3259728",
  "about": "“Design, synthesis and biological evaluation of some novel substituted quinazolines as antitumor agents” (2014)",
  "format_in_all_cases": "functional",
  "key": {"[1]": {"tested_on": "SW-620", "assay": "Growth inhibition of human SW620 cells assessed as cell growth at 10^-5 M after 48 hrs by SRB assay", "details": "SW-620, 48 h, read-out: Activity"}, "[2]": {"assay": "Growth inhibition of human OVCAR8 cells assessed as cell growth at 10^-4 M after 48 hrs by SRB assay", "details": "OVCAR-8, 48 h, read-out: Activity"}, "[3]": {"tested_on": "MDA-MB-231", "assay": "Growth inhibition of human MDA-MB-231 cells assessed as cell growth at 10^-5 M after 48 hrs by SRB assay", "details": "MDA-MB-231, 48 h, read-out: Activity"}, "[4]": {"assay": "Growth inhibition of human BT549 cells assessed as cell growth at 10^-4 M after 48 hrs by SRB assay", "details": "BT-549, 48 h, read-out: Activity", "in_short": "(§1)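 Five-dose NCI panel protocol. Each dose (10^-4 to 10^-8 M, 10-fold steps) was given as 48 h continuous exposure, and protein was measured by SRB staining. Percentage growth at each level is [(Ti−Tz)/(C−Tz)]×100, where Tz is time-zero absorbance and C is untreated control.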"}, "[5]": {"tested_on": "SNB-75", "assay": "Growth inhibition of human SNB75 cells assessed as cell growth at 10^-4 M after 48 hrs by SRB assay", "details": "SNB-75, 48 h, read-out: Activity"}, "[6]": {"assay": "Growth inhibition of human OVCAR4 cells assessed as cell growth at 10^-8 M after 48 hrs by SRB assay", "details": "OVCAR-4, 48 h, read-out: Activity"}, "[7]": {"assay": "Growth inhibition of human Hs578T cells assessed as cell growth at 10^-5 M after 48 hrs by SRB assay", "details": "Hs-578T, read-out: Activity"}, "[8]": {"assay": "Cytotoxicity against human NCI-ADR-RES cells after 48 hrs by SRB assay", "in_short": "(§2)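 NCI 60-cell-line panel of human tumour lines from nine cancer types. Continuous 48 h exposure at five 10-fold dilutions from 10^-4 to 10^-8 M, with 5-FU as positive control. SRB protein stain read spectrophotometrically at time zero, untreated control and each concentration. GI50, TGI and LC50 were derived from the [(Ti−Tz)/(C−Tz)]×100 growth relations, and out-of-range values are given as > or < the tested limits.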"}, "[9]": {"assay": "Growth inhibition of human SF539 cells assessed as cell growth at 10^-5 M after 48 hrs by SRB assay", "details": "SF-539, 48 h, read-out: Activity"}, "[10]": {"tested_on": "SN12C", "assay": "Growth inhibition of human SN12C cells assessed as cell growth at 10^-4 M after 48 hrs by SRB assay", "details": "read-out: Activity"}, "[11]": {"tested_on": "MDA-MB-435", "assay": "Growth inhibition of human MDA-MB-435 cells assessed as cell growth at 10^-7 M after 48 hrs by SRB assay", "details": "MDA-MB-435, 48 h, read-out: Activity"}, "[12]": {"tested_on": "A498", "assay": "Cytotoxicity against human A498 cells after 48 hrs by SRB assay", "details": "A498, 48 h", "in_short": "as §2"}, "[13]": {"assay": "Growth inhibition of human OVCAR5 cells assessed as cell growth at 10^-4 M after 48 hrs by SRB assay", "details": "OVCAR-5, 48 h, read-out: Activity"}, "[14]": {"tested_on": "CCRF-CEM", "assay": "Growth inhibition of human CCRF-CEM cells assessed as cell growth at 10^-7 M after 48 hrs by SRB assay", "details": "read-out: Activity", "in_short": "as §1"}, "[15]": {"tested_on": "CAKI-1", "assay": "Growth inhibition of human CAKI-1 cells assessed as cell growth at 10^-6 M after 48 hrs by SRB assay", "details": "CAKI-1, 48 h, read-out: Activity", "in_short": "as §1"}, "[16]": {"assay": "Growth inhibition of human EKVX cells assessed as cell growth at 10^-7 M after 48 hrs by SRB assay", "details": "read-out: Activity"}, "[17]": {"assay": "Growth inhibition of human UO31 cells assessed as cell growth at 10^-5 M after 48 hrs by SRB assay", "details": "UO-31, 48 h, read-out: Activity"}, "[18]": {"assay": "Growth inhibition of human MOLT4 cells assessed as cell growth at 10^-5 M after 48 hrs by SRB assay", "details": "MOLT-4, 48 h, read-out: Activity"}, "[19]": {"tested_on": "COLO 205", "assay": "Growth inhibition of human COLO205 cells assessed as cell growth at 10^-8 M after 48 hrs by SRB assay", "details": "COLO 205, 48 h, read-out: Activity", "in_short": "as §1"}, "[20]": {"tested_on": "HT-29", "assay": "Growth inhibition of human HT-29 cells assessed as cell growth at 10^-6 M after 48 hrs by SRB assay", "details": "HT-29, 48 h, read-out: Activity"}, "[21]": {"assay": "Growth inhibition of human OVCAR3 cells assessed as cell growth at 10^-4 M after 48 hrs by SRB assay", "details": "OVCAR-3, 48 h, read-out: Activity"}, "[22]": {"assay": "Growth inhibition of human UO31 cells assessed as cell growth at 10^-4 M after 48 hrs by SRB assay", "details": "UO-31, 48 h, read-out: Activity"}, "[23]": {"tested_on": "PC-3", "assay": "Growth inhibition of human PC3 cells assessed as cell growth at 10^-6 M after 48 hrs by SRB assay", "details": "PC-3, 48 h, read-out: Activity"}, "[24]": {"assay": "Growth inhibition of human OVCAR8 cells assessed as cell growth at 10^-6 M after 48 hrs by SRB assay", "details": "OVCAR-8, 48 h, read-out: Activity"}, "[25]": {"assay": "Growth inhibition of human UO31 cells assessed as cell growth at 10^-6 M after 48 hrs by SRB assay", "details": "UO-31, 48 h, read-out: Activity"}, "[26]": {"assay": "Growth inhibition of human NCI-ADR-RES cells assessed as cell growth at 10^-6 M after 48 hrs by SRB assay", "details": "read-out: Activity"}, "[27]": {"assay": "Growth inhibition of human OVCAR4 cells assessed as cell growth at 10^-7 M after 48 hrs by SRB assay", "details": "OVCAR-4, 48 h, read-out: Activity"}, "[28]": {"tested_on": "786-0", "assay": "Growth inhibition of human 786-0 cells assessed as cell growth at 10^-8 M after 48 hrs by SRB assay", "details": "786-0, 48 h, read-out: Activity", "in_short": "as §1"}, "[29]": {"tested_on": "SF-268", "assay": "Growth inhibition of human SF268 cells assessed as cell growth at 10^-8 M after 48 hrs by SRB assay", "details": "SF-268, 48 h, read-out: Activity"}, "[30]": {"assay": "Growth inhibition of human SF295 cells assessed as cell growth at 10^-6 M after 48 hrs by SRB assay", "details": "SF-295, 48 h, read-out: Activity"}, "[31]": {"assay": "Growth inhibition of human OVCAR8 cells assessed as cell growth at 10^-8 M after 48 hrs by SRB assay", "details": "OVCAR-8, 48 h, read-out: Activity"}, "[32]": {"tested_on": "SNB-75", "assay": "Growth inhibition of human SNB75 cells assessed as cell growth at 10^-8 M after 48 hrs by SRB assay", "details": "SNB-75, 48 h, read-out: Activity"}, "[33]": {"tested_on": "SNB-19", "assay": "Growth inhibition of human SNB19 cells assessed as cell growth at 10^-7 M after 48 hrs by SRB assay", "details": "SNB-19, 48 h, read-out: Activity"}, "[34]": {"tested_on": "HOP-62", "assay": "Growth inhibition of human HOP62 cells assessed as cell growth at 10^-5 M after 48 hrs by SRB assay", "details": "HOP-62, 48 h, read-out: Activity"}, "[35]": {"details": "read-out: LC50 (the source's name)"}, "[36]": {"details": "read-out: pLC50 (the source's name) (converted)"}},
  "data": [
    {"smiles": "Cc1ccc(-c2nc3ccc(Cl)cc3c(=O)n2/N=C/c2ccccc2)cc1", "values": [
      {"measurement": "growth at 10 µM", "setting": "[1]", "value": 67, "unit": "%"},
      {"measurement": "growth at 100 µM", "setting": "[2]", "value": 27, "unit": "%"},
      {"measurement": "growth at 10 µM", "setting": "[3]", "value": 33, "unit": "%"},
      {"measurement": "growth at 100 µM", "setting": "[4]", "value": 72, "unit": "%"},
      {"measurement": "growth at 100 µM", "setting": "[5]", "value": -43, "unit": "%"},
      {"measurement": "growth at 0.01 µM", "setting": "[6]", "value": 95, "unit": "%"},
      {"measurement": "growth at 10 µM", "setting": "[7]", "value": 3, "unit": "%"},
      {"measurement": "GI50", "setting": "[8]; read-out: GI50", "value": 8.87, "unit": "µM"},
      {"measurement": "CC50", "setting": "[8]; [35]", "value": "> 100", "unit": "µM"},
      {"measurement": "TGI", "setting": "[8]; read-out: TGI", "value": "> 100", "unit": "µM"},
      {"measurement": "GI50", "setting": "[8]; read-out: pGI50 (converted)", "value": 8.91, "unit": "µM"},
      {"measurement": "CC50", "setting": "[8]; [36]", "value": "> 100", "unit": "µM"},
      {"measurement": "TGI", "setting": "[8]; read-out: pTGI", "value": "> 100", "unit": "µM"},
      {"measurement": "growth at 10 µM", "setting": "[9]", "value": 73, "unit": "%"},
      {"measurement": "growth at 100 µM", "setting": "[10]", "value": 42, "unit": "%"},
      {"measurement": "growth at 0.1 µM", "setting": "[11]", "value": 86, "unit": "%"},
      {"measurement": "GI50", "setting": "[12]; read-out: GI50", "value": 5.91, "unit": "µM"},
      {"measurement": "CC50", "setting": "[12]; [35]", "value": "> 100", "unit": "µM"},
      {"measurement": "TGI", "setting": "[12]; read-out: TGI", "value": "> 100", "unit": "µM"},
      {"measurement": "GI50", "setting": "[12]; read-out: pGI50 (converted)", "value": 5.89, "unit": "µM"},
      {"measurement": "CC50", "setting": "[12]; [36]", "value": "> 100", "unit": "µM"},
      {"measurement": "TGI", "setting": "[12]; read-out: pTGI", "value": "> 100", "unit": "µM"},
      {"measurement": "growth at 100 µM", "setting": "[13]", "value": 61, "unit": "%"},
      {"measurement": "growth at 0.1 µM", "setting": "[14]", "value": 97, "unit": "%"},
      {"measurement": "growth at 1 µM", "setting": "[15]", "value": 77, "unit": "%"},
      {"measurement": "growth at 0.1 µM", "setting": "[16]", "value": 79, "unit": "%"},
      {"measurement": "growth at 10 µM", "setting": "[17]", "value": 42, "unit": "%"},
      {"measurement": "growth at 10 µM", "setting": "[18]", "value": 88, "unit": "%"},
      {"measurement": "growth at 0.01 µM", "setting": "[19]", "value": 103, "unit": "%"},
      {"measurement": "growth at 1 µM", "setting": "[20]", "value": 94, "unit": "%"},
      {"measurement": "growth at 100 µM", "setting": "[21]", "value": 15, "unit": "%"},
      {"measurement": "growth at 100 µM", "setting": "[22]", "value": 39, "unit": "%"},
      {"measurement": "growth at 1 µM", "setting": "[23]", "value": 86, "unit": "%"},
      {"measurement": "growth at 1 µM", "setting": "[24]", "value": 89, "unit": "%"},
      {"measurement": "growth at 1 µM", "setting": "[25]", "value": 60, "unit": "%"},
      {"measurement": "growth at 1 µM", "setting": "[26]", "value": 89, "unit": "%"},
      {"measurement": "growth at 0.1 µM", "setting": "[27]", "value": 96, "unit": "%"},
      {"measurement": "growth at 0.01 µM", "setting": "[28]", "value": 90, "unit": "%"},
      {"measurement": "growth at 0.01 µM", "setting": "[29]", "value": 91, "unit": "%"},
      {"measurement": "growth at 1 µM", "setting": "[30]", "value": 80, "unit": "%"},
      {"measurement": "growth at 0.01 µM", "setting": "[31]", "value": 101, "unit": "%"},
      {"measurement": "growth at 0.01 µM", "setting": "[32]", "value": 87, "unit": "%"},
      {"measurement": "growth at 0.1 µM", "setting": "[33]", "value": 93, "unit": "%"},
      {"measurement": "growth at 10 µM", "setting": "[34]", "value": 36, "unit": "%"}
    ]}
  ]
}
